The list is not random: actives were taken first. Their share in the collection is about 0.3%.
BasE inh = BasE siderophore biosynthesis inhibition | purified BasE, fluorescence polarization binding displacement | inhibition, % (test concentration not listed) | hit rate 0.1% among 84,000; in the data active = inhibition above about 25%, passing the limit was not always enough
LANA-nucl inh = LANA-nucleosome interaction inhibition; FITC-LANA1-23 / chicken nucleosome fluorescence polarization; active compounds read low; z-score (concentration not given with the values); hit rate 0.3% among 51,000;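 active = both repeat wells score below -2 in polarization z-score versus plate sample wells, excluding overly bright wells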
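test system = FITC-LANA peptide and chicken nucleosomes | amount = 240 nM purified chicken nucleosomes (480 nM peptide binding sites), final | reagent = 50 nM FITC-LANA1-23 probe | medium = TEN-BT buffer, pH 7.5 | doses = single compound addition by pin transfer, 100 nL per well | timing = 10–45 min, room temperature | detection = fluorescence polarization | repeats = duplicate plates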
A number is an active result; – = inactive; · = no result shown; ! = a repeat was not active.

SMILES	BasE inh	LANA-nucl inh
COCCNC(=O)c1cc(Br)cs1	–	–
c1ccc2c(c1)CCN(Cn1cnc3ccccc31)C2	–	·
O=C(O)CCc1ccc(-c2ccc(F)cc2)n1CCC(=O)O	–	-2.1
O=C(N=Nc1c(O)n(CN2CCOCC2)c2ccc(Br)cc12)c1ccc(Br)cc1	–	–
CC(C)C(C(=O)O)N1C(=O)/C(=C/C=C/c2ccco2)SC1=S (stereo not drawn)	–	–
CNc1c(=O)[nH]c(O)c2ccccc12	–	–
O=C(CSC1=NCCS1)OCN1C(=O)c2ccccc2C1=O	–	–
N#C/C(=C\c1ccc(N2CCCC2)o1)c1ccccc1	–	-5.4
O=C(O)C1=C(Nc2ccccc2)OCC1=O	–	·
O=C(CSc1ncccn1)N1CCc2ccccc2C1	–	–
O=C(Cc1nc2ccccc2s1)c1ccc(O)cc1O	–	·
O=C1c2ccccc2S(=O)(=O)c2cc(C(=O)N(Cc3ccco3)C3CCS(=O)(=O)C3)ccc21 (stereo not drawn)	–	·
O=C(Cc1nncn1-c1ccccc1)c1ccc(O)cc1O	33	·
O=C(Nc1ccccc1N1CCOCC1)c1cc(C2CC2)nn1-c1ccccc1	–	·
CCOC(=O)c1cc2c(=O)n3ccccc3nc2n(CC2CCCO2)c1=NC(C)=O (stereo not drawn)	–	–
O=C(NN1C(=O)/C(=C\C=C\c2ccco2)SC1=S)c1ccccc1O	–	–
O=C(/C=C/c1ccccc1)Nn1cnc2c(cnn2-c2ccccc2)c1=O	–	–
CCCCNC(=O)Nc1nnc(Cc2ccccc2)s1	–	·
CC(C)C(=O)Nc1cccc(-c2nc3ccccc3o2)c1	–	–
CCOC(=O)c1c(C)n(C)c2ccc(O)cc12	–	–
CCCCn1cnc2cc(NCc3ccncc3)ccc21	–	–
Cn1c(=O)c(C(=O)NCCc2ccccc2)cc2cccnc21	–	–
O=C(Nn1cnc2c(cnn2-c2ccccc2)c1=O)c1ccccc1	–	-2.1
FC(F)Oc1ccc(NC(=S)NNc2ccc(Cl)nn2)cc1	–	·
O=C1C(c2ccc(I)cc2)=C(O)c2ccccc21	–	·
SMILES	BasE inh	LANA-nucl inh
C=C(C)c1cccc(C(C)(C)NC(=O)Nc2ccc(N3CCOCC3)cc2)c1	–	–
COc1ccc(C(=O)c2ccccc2)c(O)c1	–	–
Cc1cc(NCCN(C)C)c2ccccc2n1	–	-2.2
CCOC(=O)C1=C(Nc2ccc(OC)cc2)OCC1=O	–	-2.1
S=c1[nH]nc(CCCOc2ccc(Cl)cc2Cl)o1	–	–
CCOC(=O)N1CCN(C(=O)C(C)Oc2ccc(C(C)(C)C)cc2)CC1 (stereo not drawn)	–	–
COCCn1c(SCC(N)=O)nc2sc3c(c2c1=O)CCCC3	–	·
O=C(CC1SC(=O)NC1=O)Nc1ccccc1NC(=O)CC1SC(=O)NC1=O (stereo not drawn)	–	–
C1COCCNCCOCCN1	–	-2.6
C1CNCCN1	–	–
Cn1nc(-c2ccc(F)cc2)nc2c(=O)n(C)c(=O)nc1-2	–	-4.8
Cc1nnc(COc2ccccc2C#N)o1	–	·
O=C(CCc1c[nH]c2ccccc12)OCc1nnc(-c2ccccc2)o1	–	-2.1
COc1nc(-c2ccccc2)nnc1C(F)(F)F	·	–
CCN(CC)C(=O)Cn1cc(/C=C2\C(=O)NC(=O)N(CC)C2=O)c2ccccc21	–	-2.7
NNC(=O)CCCCn1c(=S)[nH]c2ccsc2c1=O	–	–
Cc1cccc(C(=O)N=Nc2c(O)[nH]c3ccc(C)cc23)c1	–	–
COc1ccc(C2C(C(N)=O)C(=O)NC(O)(c3ccccc3)C2C#N)cc1 (stereo not drawn)	–	-2.3
CCN(CC)S(=O)(=O)c1cccc(C(=O)N=Nc2c(O)[nH]c3ccccc23)c1	–	·
Oc1ccc(/C=N/NC(=S)Nc2ccc(Cl)cc2Cl)c(O)c1O	34	·
O=C(c1ccc(O)cc1)c1ccc(O)cc1O	31	–
COc1ccccc1-n1cnc2cc(NCc3ccncc3)ccc21	32	–
Cc1n[nH]c(=O)n1Cn1c(C)n[nH]c1=O	–	·
CC(C)(C)N/N=C/c1ccc(O)c(O)c1O	–	·
O=S(=O)(Nc1nc2ccccc2nc1NCCN1CCOCC1)c1ccc2c(c1)OCCO2	–	·
SMILES	BasE inh	LANA-nucl inh
C=CCN1C(=O)C2(C(C#N)=C(N)Oc3ccccc32)c2c1c1ccccc1oc2=O (stereo not drawn)	–	–
Cc1cc(=O)n2nc(N(C)CC(=O)NC3CCCc4ccccc43)sc2n1 (stereo not drawn)	–	-2.3
O=C1C(c2ccnc3ccccc23)=C(O)c2ccccc21	–	-4.2
O=C(Cn1cnnn1)NC1CCCc2ccccc21 (stereo not drawn)	–	·
Cc1ccc2c(c1)c1c(n2C)C(C#N)CCC1 (stereo not drawn)	–	–
O=c1ccc(-c2ccccc2)nn1Cc1ccncc1	77	–
CCOC(=O)c1c2ccc(O)cc2n2ccccc12	·	-7

Source: PubChem BioAssay (ICCB-Longwood Screening Facility, Harvard Medical School)
